According to ChEMBL document CHEMBL1148651, “Potent antitumor 9-anilinoacridines and acridines bearing an alkylating N-mustard residue on the acridine chromophore: synthesis and biological activity” (J Med Chem, 2006):

Columns and labels:
[1] = system: CCRF-CEM; test: Antiproliferative activity against human taxol resistant CCRF-CEM cell line; assay type: functional, cell-based
Method in brief: (§1)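 Leukemic CCRF-CEM parent and resistant sublines were exposed for 72 h, then given phenazine methosulfate-XTT at 37 °C for 6 h. Absorbance was read at 450 and 630 nm. Six or seven concentrations were tested in duplicate, and IC50 came from median-effect plot analysis. Resistance fold is relative to the parent CCRF-CEM IC50.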

[2] = system: CCRF-CEM; test: Antiproliferative activity against human vinblastine resistant CCRF-CEM cell line; assay type: functional, cell-based; method in brief: as §1
[3] = system: HCT-116; test: Antiproliferative activity against human HCT116 cell line; assay type: functional, cell-based
Method in brief: (§2)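 Growth inhibition after 72 h continuous exposure. Solid tumour lines were read by sulforhodamine B. Six or seven concentrations per compound were tested in duplicate. IC50 came from median-effect (mass-action law) dose-effect analysis.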

[4] = system: CCRF-CEM; test: Antiproliferative activity against human CCRF-CEM cell line; assay type: functional, cell-based
[5] = system: MX1; test: Antiproliferative activity against human MX1 cell line; assay type: functional, cell-based; method in brief: as §2
[6] = system: A549; test: Antiproliferative activity against human A549 cell line; assay type: functional, cell-based; method in brief: as §2
[7] = system: Mus musculus; test: Toxicity against nude mouse xenografted with human MX1 cell line assessed as weight loss at 1.5 mg/kg, iv after 14 days; assay type: functional
Method in brief: (§3)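 MX-1 xenograft nude mice were implanted with 50 µg tissue subcutaneously on day 0. They were treated iv by tail vein every 2 or 3 days in 20 µL DMSO plus 180 µL saline. Toxicity is the maximum body weight loss (%) relative to initial pretreatment body weight, on the day indicated.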

[8] = system: MX1; test: Antitumor activity against human MX1 cell line xenografted in nude mouse at 1.5 mg/kg, iv after 14 days; assay type: functional
Method in brief: (§4)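 Nude mice were implanted subcutaneously with MX-1 tumour tissue (50 µg) on day 0. Doses were given iv via the tail vein every 2 or 3 days (Q2D or Q3D schedules) in 20 µL DMSO plus 180 µL saline. Tumour volume was measured by caliper (length × width × height). Result is T/C (%) on the stated day.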

[9] = system: MX1; test: Antitumor activity against human MX1 cell line xenografted in nude mouse at 4 mg/kg, iv after 19 days; assay type: functional; method in brief: as §4
[10] = system: Mus musculus; test: Toxicity against nude mouse xenografted with human MX1 cell line assessed as weight loss at 4 mg/kg, iv after 17 days; assay type: functional; method in brief: as §3
[11] = system: Mus musculus; test: Toxicity against nude mouse xenografted with human MX1 cell line assessed as weight loss at 2 mg/kg, iv after 14 days; assay type: functional; method in brief: as §3
[12] = system: MX1; test: Antitumor activity against human MX1 cell line xenografted in nude mouse at 2 mg/kg, iv after 14 days; assay type: functional; method in brief: as §4
[13] = system: Mus musculus; test: Toxicity against nude mouse xenografted with human MX1 cell line assessed as weight loss at 10 mg/kg, iv after 19 days; assay type: functional
[14] = system: Mus musculus; test: Toxicity against nude mouse xenografted with human MX1 cell line assessed as weight loss at 10 mg/kg, iv after 13 days; assay type: functional; method in brief: as §3
[15] = system: MX1; test: Antitumor activity against human MX1 cell line xenografted in nude mouse at 10 mg/kg, iv after 15 days; assay type: functional; method in brief: as §4
[16] = system: Mus musculus; test: Toxicity against nude mouse xenografted with human MX1 cell line assessed as weight loss at 10 mg/kg, iv after 17 days; assay type: functional
[17] = system: Mus musculus; test: Toxicity against nude mouse xenografted with human MX1 cell line assessed as weight loss at 2 mg/kg, iv after 12 days; assay type: functional; method in brief: as §3

`Nc1cc(CO)cc(Nc2c3ccccc3nc3c(OCCN(CCCl)CCCl)cccc23)c1` was tested, and the IC50 [1] was 63.3 nM, the IC50 [2] was 126 nM and the IC50 [3] was 7.7 nM. It also gave an IC50 [4] of 6.7 nM, an IC50 [5] of 6.6 nM and an IC50 [6] of 32.4 nM.
Work on `CCOC(=O)Nc1cc(CO)cc(Nc2c3ccccc3nc3c(OCCN(CCCl)CCCl)cccc23)c1` yielded an IC50 [1] of 126 nM, an IC50 [2] of 231 nM and an IC50 [3] of 59.5 nM. The IC50 [4] was 25.7 nM, the IC50 [5] was 55.5 nM and the IC50 [6] was 94 nM.
With `ClCCN(CCCl)CCCCOc1cccc2cc3ccccc3nc12` the IC50 [1] was 393 nM, the IC50 [2] was 308 nM and the IC50 [3] was 118 nM. It also gave an IC50 [4] of 51.2 nM, an IC50 [5] of 82 nM and an IC50 [6] of 226 nM.
`Nc1cc(CO)cc(Nc2c3ccccc3nc3c(OCCCCN(CCCl)CCCl)cccc23)c1` gave an IC50 [1] of 40.5 nM, an IC50 [2] of 111 nM and an IC50 [3] of 9.5 nM. It also gave an IC50 [4] of 4.2 nM, an IC50 [5] of 2.4 nM and an IC50 [6] of 5.3 nM.
Work on `COc1ccc(Nc2c3ccccc3nc3c(OCCCCN(CCCl)CCCl)cccc23)cc1N` yielded an IC50 [1] of 89.9 nM, an IC50 [2] of 86.5 nM and an IC50 [3] of 8.3 nM. It also gave an IC50 [4] of 5.9 nM, an IC50 [5] of 5.6 nM and an IC50 [6] of 19 nM.
Compound `COc1ccc(Nc2c3ccccc3nc3c(OCCN(CCCl)CCCl)cccc23)cc1N` has an IC50 [1] of 57.5 nM, an IC50 [2] of 60.1 nM and an IC50 [3] of 48.2 nM. The IC50 [4] was 12.3 nM, the IC50 [5] was 24.1 nM and the IC50 [6] was 118 nM.
`Cc1cc(N)cc(Nc2c3ccccc3nc3c(OCCCCN(CCCl)CCCl)cccc23)c1` showed an IC50 [1] of 61.1 nM, an IC50 [2] of 54.5 nM and an Activity [7] of 8%. It also gave an IC50 [3] of 9.1 nM, an Activity [8] of 6% and an IC50 [4] of 3.7 nM. It also gave an IC50 [5] of 10 nM and an IC50 [6] of 8.9 nM.
Compound `Cc1cc(N)cc(Nc2c3ccccc3nc3c(OCCN(CCCl)CCCl)cccc23)c1` has an Activity [9] of 79%, an IC50 [1] of 21.7 nM and an IC50 [2] of 18.8 nM. For the same compound, the Activity [10] was 15%, the IC50 [3] was 23.2 nM and the IC50 [4] was 4.1 nM. The IC50 [5] was 21.9 nM and the IC50 [6] was 44.9 nM.
`OCc1cc(O)cc(Nc2c3ccccc3nc3c(OCCCCN(CCCl)CCCl)cccc23)c1` was tested, and the IC50 [1] was 117 nM, the IC50 [2] was 338 nM and the IC50 [3] was 9.1 nM. It also gave an IC50 [4] of 5.9 nM, an IC50 [5] of 7.2 nM and an IC50 [6] of 25.1 nM.
In the case of `Nc1cc(CO)cc(Nc2c3ccccc3nc3ccccc23)c1`, the IC50 [6] is reported as 47 nM.
Compound `ClCCN(CCCl)CCCOc1cccc2cc3ccccc3nc12` has an IC50 [1] of 150 nM, an IC50 [2] of 253 nM and an IC50 [3] of 135 nM. It also gave an IC50 [4] of 35.3 nM, an IC50 [5] of 82.7 nM and an IC50 [6] of 166 nM.
Work on `Cc1ccc(N)cc1Nc1c2ccccc2nc2c(OCCN(CCCl)CCCl)cccc12` yielded an IC50 [1] of 46.5 nM, an IC50 [2] of 31.2 nM and an IC50 [3] of 9 nM. The IC50 [4] was 8 nM, the IC50 [5] was 7.1 nM and the IC50 [6] was 31.6 nM.
With `OCc1cc(O)cc(Nc2c3ccccc3nc3c(OCCN(CCCl)CCCl)cccc23)c1` the IC50 [1] was 139 nM, the IC50 [2] was 152 nM and the IC50 [3] was 125 nM. It also gave an IC50 [4] of 6.9 nM, an IC50 [5] of 58 nM and an IC50 [6] of 108 nM.
With `ClCCN(CCCl)CCOc1cccc2cc3ccccc3nc12` the IC50 [1] was 117 nM, the IC50 [2] was 163 nM and the IC50 [3] was 94.9 nM. For the same compound, the IC50 [4] was 37.6 nM, the IC50 [5] was 70.8 nM and the IC50 [6] was 137 nM.
With `COc1cc(N)cc(Nc2c3ccccc3nc3c(OCCCCN(CCCl)CCCl)cccc23)c1` the IC50 [1] was 43.9 nM, the IC50 [2] was 51.3 nM and the Activity [11] was 8%. It also gave an IC50 [3] of 13.8 nM, an Activity [12] of 77% and an IC50 [4] of 4.2 nM. For the same compound, the IC50 [5] was 5.6 nM and the IC50 [6] was 19 nM.
In the case of `COc1cc(N)cc(Nc2c3ccccc3nc3c(OCCN(CCCl)CCCl)cccc23)c1`, the IC50 [1] is reported as 49.8 nM, the IC50 [2] is reported as 46.9 nM and the Activity [13] is reported as 10%. It also gave an IC50 [3] of 53.8 nM, an Activity [14] of 15% and an IC50 [4] of 11.9 nM. For the same compound, the Activity [15] was 96%, the IC50 [5] was 28.1 nM and the IC50 [6] was 90.2 nM. It also gave an Activity [16] of 10%.
`Cc1ccc(N)cc1Nc1c2ccccc2nc2c(OCCCCN(CCCl)CCCl)cccc12` was tested, and the IC50 [1] was 57.8 nM, the IC50 [2] was 42.3 nM and the IC50 [3] was 13.6 nM. For the same compound, the Activity [12] was 20%, the IC50 [4] was 4.3 nM and the Activity [17] was 21%. The IC50 [5] was 9.2 nM and the IC50 [6] was 15.4 nM.
`CC(=O)O[C@H]1C(=O)[C@@]2(C)[C@H]([C@H](OC(=O)c3ccccc3)[C@]3(O)C[C@H](OC(=O)[C@H](O)[C@@H](NC(=O)c4ccccc4)c4ccccc4)C(C)=C1C3(C)C)[C@]1(OC(C)=O)CO[C@@H]1C[C@@H]2O` [PACLITAXEL] showed an IC50 [1] of 484 nM, an IC50 [2] of 1730 nM and an IC50 [4] of 1.1 nM. It also gave an IC50 [5] of 22.5 nM and an IC50 [6] of 2.1 nM.
`CC[C@]1(O)C[C@@H]2CN(CCc3c([nH]c4ccccc34)[C@@](C(=O)OC)(c3cc4c(cc3OC)N(C)[C@H]3[C@@](O)(C(=O)OC)[C@H](OC(C)=O)[C@]5(CC)C=CCN6CC[C@]43[C@@H]65)C2)C1` [VINBLASTINE] was tested, and the IC50 [1] was 28.7 nM, the IC50 [2] was 207 nM and the IC50 [3] was 0.7 nM. It also gave an IC50 [4] of 0.4 nM, an IC50 [5] of 2 nM and an IC50 [6] of 1.1 nM.
